Screening results as filed in PubChem BioAssay.
STEP block = STEP phosphatase inhibitors, primary screen, biochemical, fluorescence intensity, uHTS; Tyrosine-protein phosphatase non-receptor type 5 (Homo sapiens), P54829; recombinant STEP, OMFP fluorogenic substrate; inhibition, % at 20 µM; 360,000 tested, 0.25% active; AID 588621, 2011;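 active = inhibition at 20 µM, scaled per plate between control wells, above about 37%, limit read from the data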;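 also: 0% = DMSO with enzyme and substrate and 100% = substrate only without enzyme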
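Material: STEP (striatal-enriched tyrosine phosphatase) enzyme, cell-free; Compound dosing: 20 µM single dose in 1% DMSO; Technique: fluorescence read at 480 nm ex / 540 nm em; Times: reaction 20 min, ambient temperature; Medium: 50 mM Bis-Tris pH 6.0 with 2.5 mM DTT and 0.005% Tween 20; Also added: OMFP at 25 µM.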
Scp-1 inhibitor = Scp-1 phosphatase inhibitors, primary screen, biochemical, colorimetric, uHTS. 340,000 tested, 0.88% active. Recombinant Scp1, phosphopeptide, malachite green phosphate absorbance. inhibition, % at 20 µM. Carboxy-terminal domain RNA polymerase II polypeptide A small phosphatase 1 (Homo …. AID 493091, 2011;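 active = inhibition above about 50% at 20 µM, limit read from the data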;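 also: plate controls were DMSO wells with enzyme for no effect and wells lacking enzyme for full effect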
Target sequence (Q9GZU7 76-261 limits assumed): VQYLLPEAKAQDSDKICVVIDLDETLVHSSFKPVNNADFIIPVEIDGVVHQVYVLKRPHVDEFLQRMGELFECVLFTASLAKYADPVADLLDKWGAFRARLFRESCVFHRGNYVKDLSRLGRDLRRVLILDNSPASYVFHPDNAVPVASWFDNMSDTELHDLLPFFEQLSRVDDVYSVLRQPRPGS
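Times: enzyme reaction 45 min at room temperature, colour 5 min, stabilisation 30 min. Material: SCP-1 catalytic fragment, aa 76-261. Medium: Acidic Tris acetate buffer with magnesium and detergent. Signal: colorimetric free-phosphate detection, absorbance 630 nm. Read-out basis: % inhibition of SCP-1 phosphate liberation. Reagent: Phosphorylated 17-residue peptide substrate.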
SUMO1 PPI mod = modulators of SUMO1 protein-protein interactions, primary screen, biochemical, uHTS | SUMO1 binding to a labelled peptide, TR-FRET, 1 h | inhibition, % at 20 µM | 360,000 tested, 0.33% active | AID 602429, 2012; in the data active = inhibition above about 37%
Target sequence (P63165 whole entry, looked up): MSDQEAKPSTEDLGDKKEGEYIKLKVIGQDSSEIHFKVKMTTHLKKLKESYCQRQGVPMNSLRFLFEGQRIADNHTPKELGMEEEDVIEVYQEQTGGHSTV
DNMT1 block = human DNMT1 methyltransferase inhibitors, primary screen, biochemical, molecular beacon, fluorescence, HinP1I cleavage, uHTS. DNA (cytosine-5)-methyltransferase 1 (Homo sapiens), P26358. inhibition (reported as % activation of signal), % at 10 µM. 360,000 tested, 0.83% active; in the data active = inhibition above about 50%
CASP6 VEID inh = human caspase-6 inhibitors, primary screen, biochemical, VEID-R110 fluorescence, single point, set 2 | purified caspase-6, Z-VEID-R110 cleavage fluorescence | P55212 | inhibition, % at 12.5 µM | 350,000 tested, 0.53% active | AID 686996, 2013;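 active = mean inhibition across replicates at least about 35%, with every replicate also reaching that limit, limit read from the data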;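 also: 0% = median of neutral control wells and 100% = no fluorescence left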
Target sequence (P55212 24-179 limits assumed): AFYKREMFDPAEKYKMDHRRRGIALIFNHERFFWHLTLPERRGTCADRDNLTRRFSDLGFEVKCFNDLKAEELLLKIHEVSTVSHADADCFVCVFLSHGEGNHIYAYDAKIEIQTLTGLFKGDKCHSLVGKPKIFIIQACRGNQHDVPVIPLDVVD
Target sequence (P55212 194-293 limits assumed): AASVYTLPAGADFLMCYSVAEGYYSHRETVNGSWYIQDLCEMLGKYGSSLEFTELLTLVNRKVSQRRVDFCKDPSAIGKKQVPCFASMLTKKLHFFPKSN
LMPTP inh = LMPTP phosphatase inhibitors, primary screen, biochemical, fluorescence intensity, uHTS | 360,000 tested, 0.22% active | inhibition, % at 20 µM | recombinant LMPTP-A, OMFP fluorogenic substrate | Low molecular weight phosphotyrosine protein phosphatase (Homo sapiens), P24666;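 active = compounds that cut the enzyme signal by at least half of the control window in the single-dose screen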;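 also: plate controls were DMSO wells with enzyme plus substrate for no effect and substrate without enzyme for full effect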
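Material: LMPTP-A; amount: 0.625 nM enzyme; doses: single 20 µM dose; times: reaction 50 min, room temperature, dark; technique: fluorescence intensity of OMFP turnover product; benchmarks: no-enzyme and uninhibited controls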
Starred values were filed as active, the others as inactive; . = no result given. The list is not random: actives were taken first. Their share in the collection is about 1.7%.

SMILES	STEP block	Scp-1 inhibitor	SUMO1 PPI mod	DNMT1 block	CASP6 VEID inh	LMPTP inh
C#CCOc1ccc(/C=C2/C(=O)N(c3ccc(S(N)(=O)=O)cc3)N=C2C)cc1OC	7	.	26	39	39*	24
CCc1ccc(S(=O)(=O)/N=C2/C=C(Sc3ncn[nH]3)C(=O)c3ccccc32)cc1	18	5	94*	73*	.	9
Cc1ccc2nc(N/N=C\c3ccc([N+](=O)[O-])o3)nc(-c3ccccc3)c2c1	5	38	-33	15	.	8
O=C(CCl)Nc1ccc(-c2ccccc2)cc1	-1	-6	56*	5	0	0
Cc1cc(N2CCC(C)CC2)nc2cccc(O)c12	-1	1	2	-13	0	62*
COc1ccccc1C/C(N)=N/OC(=O)COc1ccc2ccccc2c1	1	-10	-1	1	2	2
CCOC(=O)c1c(C)nc2sc3c(=O)n(-c4ccc(C)cc4)cnc3c2c1-c1ccc(OC)cc1	-4	-5	40*	9	.	-1
O=[N+]([O-])c1cc([N+](=O)[O-])c2oc(-c3ccccc3)c(Br)c2c1O	16	-12	43*	-6	.	9
[O-][n+]1cc(Cl)cc(Cl)c1	0	.	0	-1	1	-1
Cc1ccc(NC(=O)CN(C)C(=O)Cn2ncc(Cl)c(Cl)c2=O)cc1	-2	20	-6	11	41*	2
C/C(=N/NS(=O)(=O)c1ccc(Cl)cc1)c1cccc(NC(=O)c2ccncc2)c1	-5	-7	-1	-3	92*	0
Cc1ccc(C)c(OCCC(=O)N2CCN(S(=O)(=O)c3cc(F)ccc3F)CC2)c1	1	-8	-2	-2	45*	2
COc1ccccc1N1CCN(C(=O)c2ccc(C(C)(C)C)cc2)CC1	2	-14	-4	-1	.	2
O=C(Nc1ccc(Cl)cc1)Nc1nnc(-c2ccncc2)s1	10	3	9	-16	.	60*
Cc1ccc(CCCOC(=O)C[N+]2(C)CCOCC2)cc1	-4	38	2	2	.	0
CC[n+]1c(/C=C/c2c[nH]c3ccccc23)ccc2cc(C)ccc21	.	68*	.	.	-11	.
O=C(COC(=O)c1ccc([N+](=O)[O-])o1)NCCCc1ccccc1	1	0	-35	-1	49*	-1
Cc1nc(NC(=O)c2cccc(-c3cc4ccccc4oc3=O)c2)ccc1Br	3	6	-1	30	.	13
O=c1c(O)c(-c2ccc(O)c(O)c2)oc2cc(O)ccc12	0	-1	-33	8	65*	1
CC1(C)Cc2c(sc(NC(=O)COc3cccc4ccccc34)c2C#N)C(C)(C)N1	69*	-11	-43	26	2	4
O=S(=O)(O)c1cc(O)c2ccc(Nc3ccccc3)cc2c1	99*	99*	83*	100*	95*	93*
C[C@@H]1CN([C@H](C)CO)C(=O)c2cc(C#CC3CCCCC3)cnc2O[C@H]1CN(C)S(=O)(=O)c1cccc(F)c1	.	.	.	.	0	.
Cc1cc(N2CCN(C(C(=O)NC3CCCC3)c3ccc(-c4ccccc4)cc3)CC2)c2ccccc2n1 (stereo unspecified)	.	.	-2	.	-3	94*
COc1ccc(CCNC(=O)c2ccc3nc(-c4ccco4)c(-c4ccco4)nc3c2)cc1OC	22	89*	47*	98*	.	64*
COc1cccc(CN(C(=O)c2cnccn2)C(C(=O)NC2CCCCC2)c2cc(OC)c(OC)c(OC)c2)c1 (stereo unspecified)	0	-3	2	1	4	-1
SMILES	STEP block	Scp-1 inhibitor	SUMO1 PPI mod	DNMT1 block	CASP6 VEID inh	LMPTP inh
COc1ccc(C(=O)NCCN(C)C)c2nc3ccccc3cc12	-3	0	-20	56*	-24	0
Cc1ccc(NC(=O)CN(C)C(=O)Cc2ccc(Cl)c(Cl)c2)cc1	-3	-6	2	1	-4	2
CSc1ccc(C(=S)N2CCCC2)cc1	9	9	3	-2	1	-3
O=C(O)CN1C(=O)/C(=C\c2ccccc2OCc2ccc(Cl)cc2Cl)SC1=S	16	6	12	20	52*	7
COC(=O)C1=C(COc2ccccc2)NC(=O)NC1c1ccc(Br)cc1 (stereo unspecified)	0	41	75*	0	-2	1
NC(=O)c1cc(Cl)ccc1OCC(=O)NC1CC1	3	-10	-1	1	-2	-3
O=C(COc1ccc(Cl)cc1Cl)Nc1ccc(-c2ccc(N3CCOCC3)nn2)cc1	-1	3	55*	2	-2	11
CCOC(=O)/C(=C\C=C1/Sc2cc(OCC)c(OCC)cc2N1CC)C(C)=O	-129	1	-201	93*	.	15
Cc1ccccc1S(=O)(=O)N[C@H]1CC[C@@H](CCn2cc(-c3ccccc3)nn2)O[C@H]1CO	.	.	.	.	-2	.
COc1ccc(C2NC(=O)NC3=C2CCc2ccccc23)cc1 (stereo unspecified)	8	-4	11	79*	.	17
O=C(/C=C\c1ccccc1)Nc1ccc(NC(=O)c2ccco2)cc1	3	-5	-2	0	1	1
O=C(COc1c(Br)cc(Br)c2cccnc12)N1CCc2ccccc2C1	3	-4	-5	-3	8	4
O=S(=O)(Nc1cccc2ccccc12)c1cccs1	-1	0	1	-7	-3	-1
O=[N+]([O-])c1cccc(/C=N/n2c(-c3cccnc3)n[nH]c2=S)c1	4	3	-6	3	.	-2
N#Cc1c(SCC(=O)Nc2nccs2)sc2c(O)cc(=O)[nH]c12	34	68*	20	43	82*	31
CCOC(=O)Nc1cc2c(c(N)n1)N=C(c1ccccc1)CN2	0	15	-42	53*	6	2
CCCCC(=O)Nc1ccc2c(c1)nc(CCN1CCN(c3ccccn3)CC1)n2C	-1	-7	0	-4	-3	3
